Key:
L1210 [1] = assay: Antitumor activity expressed as life span was determined against inoculated L1210 leukemia cells (1*10e5) in mice by 11.3 mg/kg dosage of compound (qd (x 3), for days 1, 4, 7,10,13,16); format: functional, Mus musculus
In short: (§1)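 Female mice (~18 g, housed six per cage) received L1210 cells intraperitoneally on day 0. Drug was made fresh and injected at 0.01 mL/g; the stated dose is per injection. Controls received the same volume of 0.154 M NaCl. Survival was followed, with deaths assigned to tumour by necropsy or to drug toxicity by set criteria. Life span is given as mean ± SD.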

L1210 [2] = assay: Antitumor activity expressed as life span was determined against inoculated L1210 leukemia cells (1*10e5) in mice by 17.3 mg/kg dosage of compound (qd (x 3), for days 1,5,9); format: functional, Mus musculus; in short: as §1
L1210 [3] = assay: Antitumor activity expressed as life span was determined against inoculated L1210 leukemia cells (1*10e5) in mice by 5.6 mg/kg dosage of compound (qd (x 3), for days 1,5,9); format: functional, Mus musculus; in short: as §1
L1210 [4] = assay: Antitumor activity expressed as life span was determined against inoculated L1210 leukemia cells (1*10e6) in mice by 11.3 mg/kg dosage of compound (qd (x 3), for days 1, 4, 7,10,13,16); format: functional, Mus musculus; in short: as §1
L1210 [5] = assay: Antitumor activity expressed as life span was determined against inoculated L1210 leukemia cells (1*10e6) in mice by 110 mg/kg dosage of compound (qd (x 3), for days 1, 4, 7); format: functional, Mus musculus; in short: as §1
L1210 [6] = assay: Antitumor activity expressed percentage increase in life span was determined against inoculated L1210 leukemia cells (1*10e6) in mice by 11.3 mg/kg dosage of compound (qd (x 3), for days 1, 4, 7); format: functional; details: Mus musculus
In short: (§2)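 L1210 cells were given intraperitoneally to female mice (~18 g). Freshly prepared drug was injected at 0.01 mL/g, dose per injection, and saline-injected controls were run. The end point was duration of survival. ILS was calculated as percent increase in mean life span over controls. Mice surviving 60 days or more counted as long-term survivors, scored as 60 days.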

L1210 [7] = assay: Antitumor activity expressed as life span was determined against inoculated L1210 leukemia cells (1*10e6) in mice by 22.5 mg/kg dosage of compound (qd (x 3), for days 1, 4, 7); format: functional, Mus musculus; in short: as §1
L1210 [8] = assay: Antitumor activity expressed as life span was determined against inoculated L1210 leukemia cells (1*10e6) in mice by 22.5 mg/kg dosage of compound (qd (x 3), for days 1, 4, 7,10,13,16); format: functional, Mus musculus; in short: as §1
L1210 [9] = assay: Antitumor activity expressed percentage increase in life span was determined against inoculated L1210 leukemia cells (1*10e5) in mice by 17.3 mg/kg dosage of compound (qd (x 3), for days 1,5,9); format: functional; details: Mus musculus; in short: as §2
L1210 [10] = assay: Antitumor activity expressed percentage increase in life span was determined against inoculated L1210 leukemia cells (1*10e6) in mice by 180 mg/kg dosage of compound (qd (x 3), for days 1, 4, 7); format: functional; details: Mus musculus; in short: as §2
L1210 [11] = assay: Antitumor activity expressed percentage increase in life span was determined against inoculated L1210 leukemia cells (1*10e6) in mice by 22.5 mg/kg dosage of compound (qd (x 3), for days 1, 4, 7); format: functional; details: Mus musculus; in short: as §2
L1210 [12] = assay: Antitumor activity expressed percentage increase in life span was determined against inoculated L1210 leukemia cells (1*10e6) in mice by 30 mg/kg dosage of compound (qd (x 3), for days 1- 7); format: functional; details: Mus musculus; in short: as §2
L1210 [13] = assay: Antitumor activity expressed percentage increase in life span was determined against inoculated L1210 leukemia cells (1*10e6) in mice by 45 mg/kg dosage of compound (qd (x 3), for days 1, 4, 7); format: functional; details: Mus musculus; in short: as §2
L1210 [14] = assay: Antitumor activity expressed percentage increase in life span was determined against inoculated L1210 leukemia cells (1*10e6) in mice by 70 mg/kg dosage of compound (qd (x 3), for days 1-7); format: functional; details: Mus musculus
In short: (§3)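 Female mice of about 18 g (BDF1, DBA/2 or C57Bl/6 stocks used) were inoculated intraperitoneally with 1 × 10^6 L1210 cells. Freshly prepared drug was given once daily from about 24 h after inoculation at 0.01 mL/g, with the dose stated per injection. Controls received 0.154 M NaCl, and groups held 6 mice. %ILS was taken from mean survival, with mice alive at 60 days or more counted as 60 days.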

L1210 [15] = assay: Antitumor activity expressed percentage increase in life span was determined against inoculated L1210 leukemia cells (1*10e6) in mice by 90 mg/kg dosage of compound (qd (x 3), for days 1, 4, 7); format: functional; details: Mus musculus; in short: as §3
L1210 [16] = assay: Antitumor activity expressed as life span was determined against inoculated L1210 leukemia cells (1*10e6) in mice by 70 mg/kg dosage of compound (qd (x 3), for days 1, 4, 7); format: functional, Mus musculus; in short: as §1
L1210 [17] = assay: Antitumor activity expressed as life span was determined against inoculated L1210 leukemia cells (1*10e5) in mice by 5.6 mg/kg dosage of compound (q 3 h (x 8), for days 1, 4, 7,10,13,16)

Nc1nc(Br)nc2c1ncn2[C@H]1C[C@H](O)[C@@H](CO)O1
Life span (L1210 [1]): 18.67 days
Life span (L1210 [2]): 14 days
Life span (L1210 [3]): 12.36 days
Life span (L1210 [4]): 13.17 days
Life span (L1210 [5]): 8.17 days
ILS at 11.3 mg/kg (L1210 [6]): 104%
Life span (L1210 [7]): 15 days
Life span (L1210 [8]): 16.08 days
ILS at 17.3 mg/kg (L1210 [9]): 81%
ILS at 180 mg/kg (L1210 [10]): 0%
ILS at 22.5 mg/kg (L1210 [11]): 137%
ILS at 30 mg/kg (L1210 [12]): 21%
ILS at 45 mg/kg (L1210 [13]): 113%
ILS at 70 mg/kg (L1210 [14]): 11%
ILS at 90 mg/kg (L1210 [15]): 11%
Life span (L1210 [16]): 6.5 days
Life span (L1210 [17]): 11.83 days
